Assay outcomes as filed in PubChem BioAssay.
GSTO1 counter: GSTO1 inhibition, counter-screen for RBBP9 inhibitors; P78417; recombinant GSTO1, activity-based probe fluorescence polarization; inhibition, % at 5.96 µM; 300,000 compounds, 1.1% hits; AID 1974;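 active = inhibition above the campaign mean inhibition plus 3 SD, cut at about 35% in these data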;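 also: 0% = GSTO1-1 with DMSO and 100% = wells lacking GSTO1-1 enzyme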
Target sequence (P78417 whole entry, looked up): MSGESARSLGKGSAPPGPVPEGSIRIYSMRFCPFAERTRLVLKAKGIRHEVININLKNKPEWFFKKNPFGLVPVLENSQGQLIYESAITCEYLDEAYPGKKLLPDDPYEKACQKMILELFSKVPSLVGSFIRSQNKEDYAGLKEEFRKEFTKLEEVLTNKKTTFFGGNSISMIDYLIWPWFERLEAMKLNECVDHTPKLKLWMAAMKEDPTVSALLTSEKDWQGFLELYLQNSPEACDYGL
Apaf-1 inh: inhibitors of human Apaf-1 apoptosome; O14727; reconstituted apoptosome caspase-3 activity, DEVD-Rh110 fluorescence; inhibition, % at 20 µM; 330,000 compounds, 0.71% hits; AID 489030; active = inhibition of at least 40% at 20 µM;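 also: plate controls were DMSO wells for no effect and DEVD-CHO caspase inhibitor wells for full effect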
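System – cell-free apoptosome with Apaf-1, procaspase-3 and caspase-9 · Buffer or medium – pH 7.5 Hepes buffer with CHAPS, BSA, DTT · Also added – cytochrome c with DEVD-Rh110 · Times – 30 min compound preincubation, 50 min activation, room temperature · Technique – Rh110 fluorescence intensity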
UBC13 inh: blocks human UBC13 polyubiquitin chain formation; 330,000 compounds, 0.47% hits; P61088; inhibition, % at 20 µM; TR-FRET; in the data active = inhibition above about 45%, passing the limit was not always enough
Target sequence (P61088 whole entry, looked up): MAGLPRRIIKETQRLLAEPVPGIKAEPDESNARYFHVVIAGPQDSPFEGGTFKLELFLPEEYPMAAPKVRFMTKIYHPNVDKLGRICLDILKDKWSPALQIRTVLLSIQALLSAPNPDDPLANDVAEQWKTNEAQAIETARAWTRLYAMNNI
PAD4 FP inh: PAD4 (human) enzyme inhibition | 330,000 compounds, 0.41% hits | Q9UM07 | recombinant PAD4, RCA probe fluorescence polarization | inhibition, % at 6.36 µM | AID 485272;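 active = percent inhibition above a cutoff equal to the mean of all tested compounds plus 3 SD, cut at about 15% in these data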;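 also: 0% = PAD4 with RCA probe and DMSO and 100% = probe without PAD4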
Rin1-Abl PPI inh: inhibitors of human Rin1-Abl protein interaction | P00519+Q13671 | TR-FRET Rin1/Abl binding, biochemical | inhibition, % at 7.35 µM | 360,000 compounds, 0.4% hits | AID 588664; in the data active = inhibition above about 5%, passing the limit was not always enough
UBC9 SUMO inh: blocks human SUMOylation mediated by UBC9. HTRF SUMOylation assay, SAE1/SAE2 + UBC9, in vitro. inhibition, % at 35 µM. 290,000 compounds, 0.36% hits; in the data active = inhibition above about 50%, passing the limit was not always enough
Target sequence (P63279 whole entry, looked up): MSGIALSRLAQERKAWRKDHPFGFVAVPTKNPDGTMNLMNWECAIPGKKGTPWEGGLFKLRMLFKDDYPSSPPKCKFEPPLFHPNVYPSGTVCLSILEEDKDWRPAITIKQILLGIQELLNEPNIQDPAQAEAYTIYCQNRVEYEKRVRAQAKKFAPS
PAD4 FP conf: PAD4 (human) inhibition, confirmed; shares compounds with PAD4 FP inh; recombinant PAD4, RCA probe fluorescence polarization; inhibition, % at 6.36 µM; 1,200 compounds, 28% hits; AID 488796;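 active = mean inhibition across replicates above the hit cutoff set by the earlier primary screen, cut at about 15% in these data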;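 also: inhibitors block active-site labeling by the probe so polarization falls; 0% = PAD4 with probe and DMSO and 100% = probe without PAD4 enzyme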
An asterisk follows results filed as active. The list is not random: actives were taken first. Their share in the collection is about 2.2%.

Results for CCOc1ccccc1C(=O)NCC(=O)NCCCSc1ccccc1 ?
GSTO1 counter: 2; Apaf-1 inh: 14; UBC13 inh: 2; PAD4 FP inh: -3; Rin1-Abl PPI inh: -3; UBC9 SUMO inh: 0

How did CC1(C(=O)NS(=O)(=O)c2ccc(F)cc2F)CCN1C(=O)CC1CCCC1 (centres undefined) do in these assays?
Rin1-Abl PPI inh: 1

What do the screens show for `CC(=O)N1CCN(c2ccc(N)cc2)CC1`?
Apaf-1 inh: 13; UBC13 inh: -1; PAD4 FP inh: 25*; Rin1-Abl PPI inh: -8; PAD4 FP conf: 1

How did COC(=O)c1ccccc1C(=O)N1CCCC(CNC(=O)c2ccc(F)cc2)C1 (centres undefined) do in these assays?
GSTO1 counter: 0; Apaf-1 inh: -8; UBC13 inh: 1; PAD4 FP inh: -2; Rin1-Abl PPI inh: 1; UBC9 SUMO inh: -11

What do the screens show for `CC12CCC(C(=Nc3ccc(N=C4C(=O)C5(C)CCC4C5(C)C)cc3)C1=O)C2(C)C`?
GSTO1 counter: 8; Apaf-1 inh: 6; UBC13 inh: -20; PAD4 FP inh: 45*; UBC9 SUMO inh: 4; PAD4 FP conf: -3

Results for COc1ccc(C(=O)Nc2nnc(Cc3ccc(OC)c(OC)c3)s2)c(OC)c1 ?
GSTO1 counter: 28; Apaf-1 inh: -5; UBC13 inh: 7; PAD4 FP inh: 22*; Rin1-Abl PPI inh: 3; UBC9 SUMO inh: 4; PAD4 FP conf: 32*

What do the screens show for `CC[n+]1c(C)sc2cc(OC)ccc21`?
GSTO1 counter: 11; Apaf-1 inh: -3; UBC13 inh: -3; PAD4 FP inh: 17*; Rin1-Abl PPI inh: -1; UBC9 SUMO inh: 7; PAD4 FP conf: 13

Results for Cc1cccc(N2CCN(C(=O)CCC(=O)N3CC(C)Oc4ccc(C)cc43)CC2C)c1 (centres undefined) ?
GSTO1 counter: 6; Apaf-1 inh: 28; UBC13 inh: 11; PAD4 FP inh: 1; Rin1-Abl PPI inh: -2; UBC9 SUMO inh: 4

What do the screens show for `CCCC1OC23CCCCC2C(C#N)(C(=N)O3)C1(C#N)C#N` (centres undefined)?
GSTO1 counter: 6; Apaf-1 inh: 1; UBC13 inh: 10; PAD4 FP inh: 17*; Rin1-Abl PPI inh: 3; UBC9 SUMO inh: 8; PAD4 FP conf: 6

What do the screens show for `CCOC(=O)Nc1ccc(C)cc1NC(=O)OCC`?
GSTO1 counter: 6; Apaf-1 inh: -6; UBC13 inh: -2; PAD4 FP inh: 0; Rin1-Abl PPI inh: -3; UBC9 SUMO inh: 14

Results for Cc1ccc(NC(=O)CCNS(=O)(=O)c2ccc3[nH]c(=O)oc3c2)cc1F ?
GSTO1 counter: -1; Apaf-1 inh: -11; UBC13 inh: 3; PAD4 FP inh: 21*; Rin1-Abl PPI inh: -3; UBC9 SUMO inh: 9; PAD4 FP conf: 4

Results for Nn1c(-c2ccc(F)cc2)nc2ccccc2c1=O ?
GSTO1 counter: 1; Apaf-1 inh: 2; UBC13 inh: -2; PAD4 FP inh: -2; Rin1-Abl PPI inh: -1; UBC9 SUMO inh: 8

How did COc1ccc(Cc2nnc(Nc3ccccc3)s2)cc1Br do in these assays?
GSTO1 counter: 36*; Apaf-1 inh: 19; UBC13 inh: 11; PAD4 FP inh: 83*; Rin1-Abl PPI inh: 3; UBC9 SUMO inh: 14; PAD4 FP conf: 79*

How did C=CCN1CN(S(=O)(=O)c2cccc(Cl)c2)c2nc3ccccc3nc21 do in these assays?
GSTO1 counter: -1; Apaf-1 inh: 6; UBC13 inh: -8; PAD4 FP inh: 46*; Rin1-Abl PPI inh: 3; UBC9 SUMO inh: 11; PAD4 FP conf: 3

Results for CS(=O)(=O)c1cccc(C(=O)Nc2cccc(-c3nc4ccccc4[nH]3)c2)c1 ?
GSTO1 counter: -23; Apaf-1 inh: -1; UBC13 inh: -4; PAD4 FP inh: 20*; Rin1-Abl PPI inh: -1; UBC9 SUMO inh: -4; PAD4 FP conf: 16*

How did NC[C@H](Cc1ccccc1)NCCCCC1CCCCC1 do in these assays?
Apaf-1 inh: 39; UBC13 inh: 36; PAD4 FP inh: -1; Rin1-Abl PPI inh: -1

How did O=C(c1ccco1)N1CCN(Cc2cc(=O)c(OCc3cccc(Cl)c3)co2)CC1 do in these assays?
GSTO1 counter: 4; Apaf-1 inh: 1; UBC13 inh: -3; PAD4 FP inh: 3; Rin1-Abl PPI inh: 2

Results for CC1(C(=O)NS(=O)(=O)C2CC2)CCCN(C(=O)C2(c3ccc(Cl)cc3)CCCC2)C1 (centres undefined) ?
Rin1-Abl PPI inh: -2

How did CCN(CC)C(=O)C1=C(C)N(CCCOC)C(=O)C(CC(=O)NC2CC2)C1 (centres undefined) do in these assays?
Rin1-Abl PPI inh: 0

Results for Cc1nnc(N/N=C/c2ccccc2F)n1N ?
GSTO1 counter: 6; Apaf-1 inh: -2; UBC13 inh: -7; PAD4 FP inh: 31*; Rin1-Abl PPI inh: 1; UBC9 SUMO inh: -1; PAD4 FP conf: 10

How did CCCCCN1N=C(C)CC1=O do in these assays?
GSTO1 counter: 30; Apaf-1 inh: 7; UBC13 inh: -2; PAD4 FP inh: 22*; Rin1-Abl PPI inh: 1; UBC9 SUMO inh: 11; PAD4 FP conf: -1

Results for Cc1cccc(/C(N)=N/OC(=O)Cc2cccc3ccccc23)c1 ?
GSTO1 counter: -4; Apaf-1 inh: 0; UBC13 inh: 8; PAD4 FP inh: 0; Rin1-Abl PPI inh: -2; UBC9 SUMO inh: -3

How did Nc1ccc(C23CC4CC(CC(CO)(C4)C2)C3)cc1 do in these assays?
GSTO1 counter: 3; Apaf-1 inh: 3; UBC13 inh: 4; PAD4 FP inh: -3; Rin1-Abl PPI inh: -1; UBC9 SUMO inh: 16

Results for COc1ccc(C(C(=O)NC(C)(C)C)N(C(=O)CCC(=O)Nc2cc(C)on2)c2ccccc2F)cc1 (centres undefined) ?
GSTO1 counter: 3; Apaf-1 inh: 22; UBC13 inh: 5; PAD4 FP inh: 2; Rin1-Abl PPI inh: 3; UBC9 SUMO inh: 17

How did Cn1nnnc1SCC(=O)N1CCN(S(=O)(=O)c2ccc(Cl)cc2)CC1 do in these assays?
GSTO1 counter: 0; Apaf-1 inh: -7; UBC13 inh: -2; PAD4 FP inh: 17*; Rin1-Abl PPI inh: 3; UBC9 SUMO inh: -2; PAD4 FP conf: -4

What do the screens show for `Cc1sc2ccc3sccc3c2[n+]1C`?
GSTO1 counter: 4; Apaf-1 inh: -3; UBC13 inh: -2; PAD4 FP inh: 17*; Rin1-Abl PPI inh: -1; UBC9 SUMO inh: -4; PAD4 FP conf: 14

What do the screens show for `CN1CCN(S(=O)(=O)c2cccc(C(=O)Nc3sc4c(c3-c3nc5ccccc5[nH]3)CCCC4)c2)CC1`?
GSTO1 counter: 33; Apaf-1 inh: -1; UBC13 inh: -5; PAD4 FP inh: 19*; Rin1-Abl PPI inh: 0; UBC9 SUMO inh: 5; PAD4 FP conf: 2

What do the screens show for `Cc1cc2nn(-c3cccc4ccccc34)nc2cc1N`?
GSTO1 counter: 15; Apaf-1 inh: 28; UBC13 inh: 6; PAD4 FP inh: -3; Rin1-Abl PPI inh: 0; UBC9 SUMO inh: 28
